Assay results gathered from unrelated publications.
Target: Mitogen-activated protein kinase 3 (MAPK3, Homo sapiens, UniProt P27361)

Cc1ccc(NC(=O)c2ccnc(C(F)(F)F)c2)cc1-c1cc(OCCO)nc(N2CCOCC2)c1 — remaining binding (binding; 1 µM): 100%
CC#CC(=O)N1CCC[C@H]1c1nc(-c2ccc(C(=O)Nc3ccccn3)cc2)c2c(N)nccn12 — inhibition (enzyme activity, inhibitor; 1 µM): 12%
CCCCC(=O)Nc1ccc(-c2ccc3ncn(CCC)c(=O)c3c2)cn1 — remaining binding (binding, competition with immobilised ligand; 0.5 µM): 97%
c1ccc(-c2ccc3c(c2)NC(C2Nc4cc(-c5ccccc5)ccc4O2)O3)cc1 (stereo not shown) — inhibition (enzyme activity, inhibitor, ADP detection; 10 µM): 54.7%
C=CC(=O)N1CCC[C@@H](n2nc(-c3ccc(Oc4ccccc4)cc3)c3c(N)ncnc32)C1 — inhibition (enzyme activity, inhibitor; 1 µM): 3%
C#Cc1cc(-c2cc(Nc3nc(N[C@@H](C)c4ccc(F)cn4)ncc3Cl)n[nH]2)ccc1C=O — inhibition (enzyme activity, inhibitor; 0.2 µM): 5.48%
N#Cc1ccc(NC(=O)Nc2ccccc2)cc1 — remaining binding (cell-free assay, competition with immobilised ligand; 25 µM): 100%
C[C@H]1CC[C@H](n2c3cnccc3c3cnc(Nc4ccc5c(n4)CCN(C(=O)CO)C5)nc32)CC1 — remaining signal (cell-free assay; 1 µM): 100%
O=C(O)CCC(=O)OCCN(Cc1ccc(Oc2ccc([N+](=O)[O-])cc2)cc1)C(=O)C(Cl)Cl — inhibition (enzyme activity, inhibitor, ADP detection; 10 µM): 49.3%
Cc1cc(O)c(-c2ccc([C@@H](C)CN(C)C)cc2)c2c1[nH]c(=O)c1sccc12 — inhibition (enzyme activity, inhibitor; 0.1 µM): 15.1%
